Experimental data from ChEMBL document CHEMBL1154743, “A novel potent nicotinamide phosphoribosyltransferase inhibitor synthesized via click chemistry” (J Med Chem, 2010).
The source made the active and inactive calls. The rule behind the calls is not given here.

Legend:
[1] = tested on: SK-MEL-28; assay: Growth inhibition of human SK-MEL-28 cells by sulforhodamine B assay; assay type: functional
[2] = tested on: M14; assay: Growth inhibition of human M14 cells by sulforhodamine B assay; assay type: functional
[3] = tested on: NCI/ADR-RES; assay: Growth inhibition of human NCI/ADR-RES cells by sulforhodamine B assay; assay type: functional
[4] = Growth inhibition of human […] cells by sulforhodamine B assay; assay type: functional
[5] = tested on: 786-0; assay: Growth inhibition of human 786-0 cells by sulforhodamine B assay; assay type: functional
[6] = tested on: SH-SY5Y; assay: Induction of autophagy in human SH-SY5Y cells expressing EGFP-LC3 assessed as colocalization of autophagic vacuoles with lysosomes in acidic compartment of cell at 10 nM; assay type: functional, cell-based
[7] = tested on: HCT-15; assay: Growth inhibition of human HCT15 cells by sulforhodamine B assay; assay type: functional
[8] = tested on: RXF 393; assay: Growth inhibition of human RXF393 cells by sulforhodamine B assay; assay type: functional
[9] = tested on: MDA-MB-231; assay: Growth inhibition of human MDA-MB-231 cells by sulforhodamine B assay; assay type: functional
[10] = tested on: ACHN; assay: Growth inhibition of human ACHN cells by sulforhodamine B assay; assay type: functional
[11] = tested on: TK-10; assay: Growth inhibition of human TK10 cells by sulforhodamine B assay; assay type: functional
[12] = tested on: MDA-MB-435; assay: Growth inhibition of human MDA-MB-435 cells by sulforhodamine B assay; assay type: functional
[13] = tested on: NCI-H322M; assay: Growth inhibition of human NCI-H322M cells by sulforhodamine B assay; assay type: functional
[14] = tested on: T47D; assay: Growth inhibition of human T47D cells by sulforhodamine B assay; assay type: functional
[15] = tested on: SH-SY5Y; assay: Cytotoxicity against human SH-SY5Y cells assessed as reduction of total cellular NAD(P) level at 1 uM relative to control; assay type: functional; parameters: scale not given: the % may be the effect or the level left
[16] = tested on: HT-29; assay: Growth inhibition of human HT-29 cells by sulforhodamine B assay; assay type: functional
[17] = tested on: LOX IMVI; assay: Growth inhibition of human LOXIMVI cells by sulforhodamine B assay; assay type: functional
[18] = tested on: UACC-62; assay: Growth inhibition of human UACC62 cells by sulforhodamine B assay; assay type: functional
[19] = tested on: NCI-H226; assay: Growth inhibition of human NCI-H226 cells by sulforhodamine B assay; assay type: functional
[20] = tested on: HOP-62; assay: Growth inhibition of human HOP62 cells by sulforhodamine B assay; assay type: functional
[21] = tested on: IGROV-1; assay: Growth inhibition of human IGROV1 cells by sulforhodamine B assay; assay type: functional
[22] = tested on: PC-3; assay: Growth inhibition of human PC3 cells by sulforhodamine B assay; assay type: functional
[23] = tested on: SF-539; assay: Growth inhibition of human SF539 cells by sulforhodamine B assay; assay type: functional
[24] = tested on: NCI-H522; assay: Growth inhibition of human NCI-H522 cells by sulforhodamine B assay; assay type: functional
[25] = tested on: SW-620; assay: Growth inhibition of human SW620 cells by sulforhodamine B assay; assay type: functional
[26] = tested on: OVCAR-4; assay: Growth inhibition of human OVCAR4 cells by sulforhodamine B assay; assay type: functional
[27] = tested on: OVCAR-3; assay: Growth inhibition of human OVCAR-3 cells by sulforhodamine B assay; assay type: functional
[28] = tested on: SH-SY5Y; assay: Cytotoxicity against human SH-SY5Y cells assessed as cell viability after 48 hrs by MTT assay relative to control; assay type: functional
Procedure, shortened: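 SH-SY5Y cells incubated with compound for 48 h and viability measured by MTT. Values are mean ± SEM of 8-12 determinations.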

[29] = tested on: SF-268; assay: Growth inhibition of human SF268 cells by sulforhodamine B assay; assay type: functional
[30] = tested on: SF-295; assay: Growth inhibition of human SF295 cells by sulforhodamine B assay; assay type: functional
[31] = tested on: HCT-116; assay: Growth inhibition of human HCT116 cells by sulforhodamine B assay; assay type: functional
[32] = tested on: MCF7; assay: Growth inhibition of human MCF7 cells by sulforhodamine B assay; assay type: functional
[33] = tested on: A498; assay: Growth inhibition of human A498 cells by sulforhodamine B assay; assay type: functional
[34] = tested on: HOP-92; assay: Growth inhibition of human HOP92 cells by sulforhodamine B assay; assay type: functional
[35] = tested on: COLO 205; assay: Growth inhibition of human COLO205 cells by sulforhodamine B assay; assay type: functional
[36] = tested on: SN12C; assay: Growth inhibition of human SN12C cells by sulforhodamine B assay; assay type: functional
[37] = tested on: OVCAR-5; assay: Growth inhibition of human OVCAR5 cells by sulforhodamine B assay; assay type: functional
[38] = tested on: DU-145; assay: Growth inhibition of human DU145 cells by sulforhodamine B assay; assay type: functional
[39] = read-out: LC50 (the source's name)

Work on O=C(CCCCCCCn1cc(-c2cccnc2)nn1)Nc1ccccc1-c1ccccc1 yielded a GI50 [1] of 1590 nM, a TGI [1] of over 100 µM and a CC50 [1, 39] of over 100 µM. It also gave a GI50 [2] of 166 nM, a TGI [2] of 20.7 µM and a CC50 [2, 39] of over 100 µM. For the same molecule, the GI50 [3] was 81.4 nM, the TGI [3] was 33.1 µM and the CC50 [3, 39] was over 100 µM. It also gave a GI50 [4] of 913 nM, a TGI [4] of 60.6 µM and a CC50 [4, 39] of over 100 µM. For the same molecule, the GI50 [5] was 7.33 µM, the TGI [5] was over 100 µM and the CC50 [5, 39] was over 100 µM. The Activity [6] was “Active”, the GI50 [7] was 257 nM and the TGI [7] was over 100 µM. For the same molecule, the CC50 [7, 39] was over 100 µM, the GI50 [8] was 100 µM and the TGI [8] was over 100 µM. For the same molecule, the CC50 [8, 39] was over 100 µM, the GI50 [9] was 20.9 µM and the TGI [9] was over 100 µM. The CC50 [9, 39] was over 100 µM, the GI50 [10] was 18.7 µM and the TGI [10] was over 100 µM. The CC50 [10, 39] was over 100 µM, the GI50 [11] was 18.2 µM and the TGI [11] was over 100 µM. The CC50 [11, 39] was over 100 µM, the GI50 [12] was 399 nM and the TGI [12] was 13.3 µM. The CC50 [12, 39] was over 100 µM, the GI50 [13] was 23.1 µM and the TGI [13] was over 100 µM. The CC50 [13, 39] was over 100 µM, the GI50 [14] was 1230 nM and the TGI [14] was 16 µM. For the same molecule, the CC50 [14, 39] was over 100 µM, the Activity [15] was 11.6% and the GI50 [16] was 460 nM. The TGI [16] was over 100 µM, the CC50 [16, 39] was over 100 µM and the GI50 [17] was 10.1 µM. It also gave a TGI [17] of over 100 µM, a CC50 [17, 39] of over 100 µM and a GI50 [18] of 13.3 µM. For the same molecule, the TGI [18] was 51.4 µM, the CC50 [18, 39] was over 100 µM and the GI50 [19] was 15.5 µM. For the same molecule, the TGI [19] was 51.7 µM, the CC50 [19, 39] was over 100 µM and the GI50 [20] was 23.8 µM. For the same molecule, the TGI [20] was over 100 µM, the CC50 [20, 39] was over 100 µM and the GI50 [21] was 272 nM. It also gave a TGI [21] of over 100 µM, a CC50 [21, 39] of over 100 µM and a GI50 [22] of 467 nM. The TGI [22] was 42.8 µM, the CC50 [22, 39] was over 100 µM and the GI50 [23] was 61.8 nM. It also gave a TGI [23] of over 100 µM, a CC50 [23, 39] of over 100 µM and a GI50 [24] of 91.4 nM. For the same molecule, the TGI [24] was over 100 µM, the CC50 [24, 39] was over 100 µM and the GI50 [25] was 61.5 nM. It also gave a TGI [25] of over 100 µM, a CC50 [25, 39] of over 100 µM and a GI50 [26] of 31.6 µM. It also gave a TGI [26] of over 100 µM, a CC50 [26, 39] of over 100 µM and a GI50 [27] of 5.19 µM. It also gave a TGI [27] of over 100 µM, a CC50 [27, 39] of over 100 µM and an Activity [28] of 24%. It also gave a GI50 [29] of 24.7 µM, a TGI [29] of over 100 µM and a CC50 [29, 39] of over 100 µM. The GI50 [30] was 655 nM, the TGI [30] was over 100 µM and the CC50 [30, 39] was over 100 µM. It also gave a GI50 [31] of 40.3 nM, a TGI [31] of over 100 µM and a CC50 [31, 39] of over 100 µM. For the same molecule, the GI50 [32] was 3.42 µM, the TGI [32] was 50.1 µM and the CC50 [32, 39] was over 100 µM. It also gave a GI50 [33] of 15.9 µM, a TGI [33] of over 100 µM and a CC50 [33, 39] of over 100 µM. The GI50 [34] was 97.4 µM, the TGI [34] was over 100 µM and the CC50 [34, 39] was over 100 µM. It also gave a GI50 [35] of 1180 nM, a TGI [35] of 36 µM and a CC50 [35, 39] of over 100 µM. For the same molecule, the GI50 [36] was 42.6 nM, the TGI [36] was over 100 µM and the CC50 [36, 39] was over 100 µM. For the same molecule, the GI50 [37] was 268 nM, the TGI [37] was over 100 µM and the CC50 [37, 39] was over 100 µM. The GI50 [38] was 702 nM, the TGI [38] was over 100 µM and the CC50 [38, 39] was over 100 µM.
